The values that follow come from ChEMBL document CHEMBL4354825, “Design and Synthesis of Basic Selective Estrogen Receptor Degraders for Endocrine Therapy Resistant Breast Cancer” (J Med Chem, 2019).

pIC50: −log10 of the molar value. Active and inactive are the calls of the source. The calls are words filed in the database; no cut-off is given here.

Broadly, the MRT is the average time that molecules of a dose stay in the body. By Tmax is commonly meant the time from dosing to the highest level. A word on the pIC50: it is the IC50 on a negative log10 scale, so that one unit is a factor of ten. As a reminder, the AUC is the area under the concentration-time curve, a measure of exposure. A word on the Cmax: it is the peak of the concentration-time curve.

In series [1] the target is T1, Estrogen receptor (Homo sapiens) (UniProt P03372).
T1 sequence (whole entry): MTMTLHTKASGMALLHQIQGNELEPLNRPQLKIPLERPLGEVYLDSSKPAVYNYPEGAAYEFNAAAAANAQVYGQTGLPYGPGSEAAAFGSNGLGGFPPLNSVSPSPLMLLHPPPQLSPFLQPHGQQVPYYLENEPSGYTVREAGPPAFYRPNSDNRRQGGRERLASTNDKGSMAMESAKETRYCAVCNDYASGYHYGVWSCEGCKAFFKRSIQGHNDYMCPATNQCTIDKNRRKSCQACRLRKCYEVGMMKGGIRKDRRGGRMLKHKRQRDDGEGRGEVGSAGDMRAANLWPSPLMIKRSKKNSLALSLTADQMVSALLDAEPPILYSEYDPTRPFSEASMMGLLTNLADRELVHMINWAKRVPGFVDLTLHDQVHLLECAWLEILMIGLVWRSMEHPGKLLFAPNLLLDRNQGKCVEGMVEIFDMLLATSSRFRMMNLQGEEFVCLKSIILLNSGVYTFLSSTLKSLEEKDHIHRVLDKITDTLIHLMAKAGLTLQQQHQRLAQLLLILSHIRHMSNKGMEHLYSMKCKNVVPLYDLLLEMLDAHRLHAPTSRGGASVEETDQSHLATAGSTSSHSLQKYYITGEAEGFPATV
The experiment in a line: Inhibition of ERalpha in human MCF7:WS8 cells assessed as increase in degradation of ERalpha incubated for 24 hrs by In-Cell Western assay relative to control. Format: cell-based. The essentials:
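MCF7:WS8 cells were estrogen-stripped for 2 days and plated at 2.5 × 10^4 per well. After 48 h they were treated for 24 h. ERα was detected by in-cell western (H10 antibody), with signal normalized to CellTag 700.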

A further series concerns Mus musculus. The experiment in a line: In vivo degradation of ERalpha in C57BL/6 mouse at 50 mg/kg, po measured after 7 hrs by Western blot analysis. Format: functional, organism-based. An outline of the steps: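 Female C57BL/6J mice aged 9–12 weeks were dosed at 50 mg/kg p.o. in PEG 400/10% HPCD (1:9 v/v). Regimens were a single dose with sacrifice at 5 h, or 3 daily doses with sacrifice 5 h (n = 5) or 7 h (n = 6) after the last dose. Ovaries and uterus were homogenized, 20 μg protein was run by SDS-PAGE, and the blot was probed for ERα and normalized to β-actin.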

Series [2] relates to T47D. Briefly: Cytotoxicity against human T47D 3D spheroid cells assessed as reduction in tumor cell viability at 10 nM incubated for 14 days by celltiter-glo 3D cell viability assay.
A short description of series [3]: AUClast in CD-1 mouse plasma at 50 mg/kg, po measured upto 24 hrs by LC-MS/MS analysis. To be noted: in vivo.
The nature of series [4]: MRT (0 to infinity) in CD-1 mouse plasma at 50 mg/kg, po measured upto 24 hrs by LC-MS/MS analysis. To be noted: in vivo.
The nature of series [5]: Tmax in CD-1 mouse plasma at 50 mg/kg, po measured upto 24 hrs by LC-MS/MS analysis. To be noted: in vivo.
Series [6] is described as follows: AUC extrapolated from the last time point to infinity in CD-1 mouse plasma at 50 mg/kg, po measured upto 24 hrs by LC-MS/MS analysis. To be noted: in vivo.
The test system of series [7] is T47D. The experiment in a line: Cytotoxicity against human T47D 3D spheroid cells harboring D538G mutant assessed as reduction in tumor cell viability at 10 nM incubated for 14 days by celltiter-glo 3D cell viability assay. (ATP-based viability assays read luminescence as a measure of living cells.)
The nature of series [8]: Antiproliferative activity against human MCF7:WS8 cells assessed as reduction in cell viability incubated for 5 days by Hoechst 33258 dye based assay. The format is functional. To be noted: MCF7:WS8, 120 h. The essentials: (§1)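 Cells were seeded at 5000 per well; MCF7:WS8 had been estrogen-stripped for 2 days first. Compounds were serially diluted in DMSO, with 0.01% DMSO as vehicle. The medium was removed on day 5 (MCF7:WS8) or day 7 (MCF7:5C), and cells were lysed by freezing at −80 °C overnight. DNA was measured by Hoechst 33258 fluorescence. Maximum efficacy was normalized to vehicle (0%) and no cells (100%); at least three biological replicates.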

The nature of series [9]: AUClast/D in C57BL/6 mouse plasma at 50 mg/kg, po measured upto 24 hrs by LC-MS/MS analysis. The format is ADME, organism-based. The conditions noted are these: in vivo. An outline of the steps: (§2)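 Full PK run by a contract lab. Dosing was 50 mg/kg p.o. in water and 10% SBE-β-CD/PEG-400 (9:1 v/v), and 5 mg/kg i.v. Sampling at 0.25, 0.5, 1, 2, 4, 8 and 24 h (N = 5). Plasma samples were diluted in 50% acetonitrile and quantified by LC-MS/MS against standards serially diluted in 50% acetonitrile. Brain was also sampled after the oral dose.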

In series [10] the target is T1, Estrogen receptor (Homo sapiens). Briefly: Induction of degradation of ERalpha in human MCF7:WS8 cells at 10 nM in presence of MG-132 incubated for 24 hrs by Western blot analysis. Format: cell-based.
Series [11] in a line: Tmax in C57BL/6 mouse brain at 50 mg/kg, po measured upto 24 hrs by LC-MS/MS analysis. The format is ADME, organism-based. To be noted: in vivo. An outline of the steps: as §2
Series [12] is described as follows: Antiproliferative activity against human MCF7:WS8 cells assessed as reduction in cell viability incubated for 5 days by Hoechst 33258 dye based assay relative to control. The format is functional. To be noted: MCF7:WS8, 120 h. An outline of the steps: as §1
Series [13] can be described thus: AUC (0 to infinity) in CD-1 mouse plasma at 50 mg/kg, po measured upto 24 hrs by LC-MS/MS analysis. To be noted: in vivo.
Series [14] is described as follows: Antiproliferative activity against human MCF7:5C cells assessed as reduction in cell viability incubated for 7 days by Hoechst 33258 dye based assay relative to control. The conditions noted are these: 168 h. The format is functional. The essentials:
as §1

The nature of series [15]: Cmax in C57BL/6 mouse brain at 50 mg/kg, po measured upto 24 hrs by LC-MS/MS analysis. Format: ADME, organism-based. Details: dose 50 mg/kg, route oral. The conditions noted are these: in vivo. The essentials:
as §2

In series [16] the test system is T47D. The experiment in a line: Cytotoxicity against human T47D 3D spheroid cells harboring Y537S mutant assessed as reduction in tumor cell viability at 10 nM incubated for 14 days by celltiter-glo 3D cell viability assay.
Series [17] can be described thus: Plasma concentration in C57BL/6 mouse at 100 mg/kg, po measured after 0.5 hrs by LC/MS-MS analysis. The format is ADME, organism-based. The essentials: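 PK screen in female C57BL/6 mice (N = 3 per time point). Dosed by gavage at 100 mg/kg in HPβD/PEG-400. Plasma and brain were taken from perfused mice at 30 and 120 min. Quantified by LC-MS/MS in MRM mode, with standard curves in each matrix and a common internal standard. Values are mean and s.d.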

A further series deals with MCF7:TAM1. The experiment in a line: Antitumor activity against human MCF7:TAM1 cells xenografted in athymic nude mouse assessed as tumor regression at 100 mg/kg, po measured after 4 weeks. The format is functional, organism-based. The essentials:
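MCF7:TAM1 cells were implanted into mammary fat pads of ovariectomized 4–6-week-old athymic nude mice carrying subcutaneous E2 silastic capsules (1.0 cm). Dosing was 100 mg/kg/day p.o. in 10% HPCD/PEG-400 (9:1). Tumor area was measured weekly by calipers as (length/2)×(width/2)×π.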
On the technique in general: In xenograft studies the graft and the host belong to different species.

For the compound `Cc1cc(F)cc(C)c1C(=O)c1sc2cc(O)ccc2c1Oc1ccc(OC2CN(CCCF)C2)cc1`, in series [1], the Efficacy is 92%. Besides, the outcome in the series on Mus musculus, with T47D [2], in the series on T47D [7], in the series with T47D [16] and in the series on MCF7:TAM1 was Active. In series [3], this compound gave an AUClast of 1678 ng·h/mL. The same compound returned an MRT in series [4] of 6.05 h. The Tmax in series [5] and in series [11] was 1 h throughout. Also, the “%AUCextra” value in series [6] is on record as 26.8%. The pIC50 in [8] was 9.26. This compound showed an AUClast/dose in [9] of 33.6 ng·h/mL. Moreover, in [10], the result was inactive. Moreover, the Emax in series [12] is 80%; in [14], 54%. In [13], this compound yielded an area under the curve (AUC) of 2292 ng·h/mL. The compound further had a Cmax in series [15] of 635 ng/mL. The compound further displayed a concentration at 0.5 h in series [17] of 2490 nM.
